Assay results reported in publication PMC11522000 (Nature Microbiology, 2024).
Converted amounts (≈) assume the structure as drawn.

Columns and labels:
C. parvum [1] = experiment: Host cell invasion assay; type: cell-based, Cryptosporidium parvum; conditions: HCT-8, 3 h; EDI048 and KDU731 20 µM, wiskostatin 11.3 µM
Procedure, shortened: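 HCT-8 monolayers were 95–100% confluent. Compounds were added at twice the final concentration 1 h before infection with 50,000 primed oocysts per well. Plates were kept 3 h at 37 °C, 5% CO2, then washed with PBS-0.1% Tween 20, fixed in 4% PFA for 15 min at room temperature, permeabilized with 0.25% Triton X-100 and blocked in 4% BSA. Vacuoles were stained with fluorescein-VVL and nuclei with Hoechst, then imaged.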

C. parvum [2] = experiment: Cytopathic effect; type: cell-based, Cryptosporidium parvum; conditions: read-out: Cp CPE EC50; C. parvum, HCT-8, 48 h
Procedure, shortened: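 HCT-8 cells were grown at 37 °C, 5% CO2 in RPMI-1640 with 10% heat-inactivated FBS. Oocysts were excysted in 10 mM HCl/HBSS for 10 min at 37 °C, then in 2 mM sodium taurocholate in L-15/UltraCULTURE medium for 5 min. Infected cells were seeded onto pre-spotted compound (10-point, 3-fold dilution; DMSO and reference-inhibitor controls) and incubated 48 h. Cells were then lysed for a viability read-out, and concentration-response curves were fitted.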

CpPI(4)K = biological target: T1, CpPI(4)K (Cryptosporidium parvum, UniProt Q5CVD3); experiment: PI; type: biochemical, C. parvum; conditions: CpPI(4)K IC50, 3 μM ATP
T1 sequence (Q5CVD3 1-1114): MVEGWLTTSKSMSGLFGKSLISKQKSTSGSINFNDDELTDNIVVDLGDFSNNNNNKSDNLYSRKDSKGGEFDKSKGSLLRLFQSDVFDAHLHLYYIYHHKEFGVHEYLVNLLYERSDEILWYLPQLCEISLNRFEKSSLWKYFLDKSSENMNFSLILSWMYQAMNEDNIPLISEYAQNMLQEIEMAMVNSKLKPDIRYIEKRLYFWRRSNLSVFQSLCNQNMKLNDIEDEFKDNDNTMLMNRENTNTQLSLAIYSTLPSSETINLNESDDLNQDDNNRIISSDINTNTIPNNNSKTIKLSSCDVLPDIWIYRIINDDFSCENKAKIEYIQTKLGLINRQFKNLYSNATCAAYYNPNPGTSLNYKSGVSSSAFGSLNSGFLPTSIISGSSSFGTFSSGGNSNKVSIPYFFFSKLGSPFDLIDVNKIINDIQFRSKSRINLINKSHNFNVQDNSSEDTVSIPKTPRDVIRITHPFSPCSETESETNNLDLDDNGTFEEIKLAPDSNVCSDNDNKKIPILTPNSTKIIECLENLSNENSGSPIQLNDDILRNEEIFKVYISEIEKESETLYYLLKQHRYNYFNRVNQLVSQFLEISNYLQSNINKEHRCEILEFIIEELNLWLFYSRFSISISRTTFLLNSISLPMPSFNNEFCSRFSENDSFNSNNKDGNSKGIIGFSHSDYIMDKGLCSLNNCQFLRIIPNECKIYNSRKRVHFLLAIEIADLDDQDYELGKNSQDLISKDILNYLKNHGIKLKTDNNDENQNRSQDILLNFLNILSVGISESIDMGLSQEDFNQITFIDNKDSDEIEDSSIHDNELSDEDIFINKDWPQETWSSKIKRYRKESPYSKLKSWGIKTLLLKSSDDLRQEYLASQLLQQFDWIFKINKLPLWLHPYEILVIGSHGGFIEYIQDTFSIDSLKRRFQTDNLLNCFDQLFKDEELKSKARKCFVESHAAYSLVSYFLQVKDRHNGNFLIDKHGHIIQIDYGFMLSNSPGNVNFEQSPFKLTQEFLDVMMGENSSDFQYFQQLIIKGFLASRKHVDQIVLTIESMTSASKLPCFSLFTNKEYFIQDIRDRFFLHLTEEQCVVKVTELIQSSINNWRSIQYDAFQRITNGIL
Procedure, shortened: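 Enzyme was pre-incubated with compound for 5 min at room temperature. The reaction was started with substrate mix at twice final strength (PI, ATP, Tris-HCl pH 7.5, DTT, 0.05% Triton X-100, MnCl2) and run 50 min at room temperature. ADP was measured by ADP-Glo luminescence. IC50s came from in-plate duplicate 10-point 3-fold dilutions, with DMSO and reference-inhibitor controls. The C. parvum enzymes (wild type and mutants) were full-length proteins expressed from baculovirus in Sf21 cells.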

HsPI(4)K = HsPI(4)K (Homo sapiens, UniProt Q9UBF8); experiment: PI; type: biochemical; conditions: HsPI(4)K IC50, 3 μM ATP
Chain of HsPI(4)K (Q9UBF8 523-816 limits assumed): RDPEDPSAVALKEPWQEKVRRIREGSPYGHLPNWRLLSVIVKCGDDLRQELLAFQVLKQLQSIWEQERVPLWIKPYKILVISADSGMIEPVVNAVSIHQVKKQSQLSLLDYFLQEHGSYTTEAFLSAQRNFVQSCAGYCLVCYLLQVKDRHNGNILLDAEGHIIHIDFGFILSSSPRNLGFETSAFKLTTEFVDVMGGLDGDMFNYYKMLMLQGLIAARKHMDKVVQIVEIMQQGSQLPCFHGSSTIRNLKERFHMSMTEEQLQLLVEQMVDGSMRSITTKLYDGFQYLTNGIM

Cytotoxicity assay = type: cell-based, human; conditions: human, HepG2 cells (ATCC CRL-10741), HepG2 CC50, 96 h
[3] = High-throughput equilibrium solubility; type: physicochemical; conditions: pH 6.8, aqueous buffer, thermodynamic from solid
Procedure, shortened: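 Equilibrium solubility was measured by a miniaturized shake-flask method with HPLC quantification.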

[4] = Hepatocytes metabolic stability; type: in vitro ADME; conditions: human
Procedure, shortened: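 Test compound was incubated with liver microsomes or hepatocytes of each species, and parent depletion was quantified by LC-MS/MS. From this, in vitro half-life and intrinsic clearance were derived, along with predicted metabolic clearance and hepatic extraction ratio.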

[5] = Stability in intestinal S9 fraction; type: in vitro ADME; conditions: mouse
Procedure, shortened: (§1)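 Test compound added to intestinal S9 fraction of each species to start the reaction. Incubated in a shaking water bath at 37 °C, with samples taken at sequential timepoints. Samples quenched with ice-cold acetonitrile and analysed by LC-MS/MS. Half-life calculated from the rate of parent compound depletion.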

[6] = Stability in intestinal S9 fraction; type: in vitro ADME; conditions: human
Procedure, shortened: as §1

Plasma stability [7] = type: in vitro ADME; conditions: mouse
Procedure, shortened: (§2)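 Test compound was added to plasma and incubated at 37 °C in a shaking water bath, with samples taken at sequential timepoints. Samples were quenched with ice-cold acetonitrile and analysed by LC-MS/MS, and half-life was calculated from the depletion rate.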

Plasma stability [8] = type: in vitro ADME; conditions: human
Procedure, shortened: as §2

C. parvum [9] = experiment: Mouse efficacy study; type: in vivo, C57BL/6 IFN-γ-knockout mice; conditions: oral 10 mg kg^−1, 5 days; nitazoxanide 100 mg kg^−1
C. parvum [10] = experiment: Washout assay, nanoluciferase-expressing C. parvum; type: cell-based, Cryptosporidium parvum; conditions: regardless of the stage of drug exposure
Procedure, shortened: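 HCT-8 cells were grown to ~90% confluence, then infected with 400 nanoluciferase-expressing oocysts per well. Before infection, oocysts were primed for excystation with 10 mM HCl in water (10 min, 37 °C), then 2 mM sodium taurocholate in DPBS with Ca/Mg (10 min, 16 °C). Luminescence was read over time. RLU taken soon after infection served as day 0 and was used to normalize each timepoint.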

C. parvum [11] = experiment: Time-kill assay, nanoluciferase-expressing C. parvum; type: cell-based, Cryptosporidium parvum

| EC50 (C. parvum [2]) [µM] | solubility [3] [µM] | Hepatocytes ER [4] [%] | half-life ([4]; hepatocytes) [min] | half-life [5] [h] | half-life [6] [h] | half-life (Plasma stability [7]) [min] | half-life (Plasma stability [8]) [h] | Compound | sporozoite invasion (C. parvum [1]) | IC50 (CpPI(4)K) [µM] | IC50 (HsPI(4)K) [µM] | CC50 at 96 h (Cytotoxicity assay) [µM] | efficacy in the mouse model (C. parvum [9]) | washout: cidal activity (C. parvum [10]) | parasiticidal or parasitistatic (C. parvum [11]) |
| --- | --- | --- | --- | --- | --- | --- | --- | --- | --- | --- | --- | --- | --- | --- | --- |
| – | – | – | – | – | – | – | – | CN(C)C[C@H](O)Cn1c2ccc(Br)cc2c2cc(Br)ccc21 (racemic) [wiskostatin, reference compound] | prevented sporozoite invasion and formation of trophozoites | – | – | – | – | – | – |
| 0.349 ± 0.181 | 37 (≈ 20.4 µg/mL) | 95 | 4.8 | 1.6 | 3.58 | < 5 | > 2 | CNC(=O)c1ccc(-c2cnn3ccc(C(=O)N(C[C@H]4CCC(=O)O4)c4ccc(OC(F)(F)F)cc4)cc23)cc1 [Compound 4, (R)-3-(4-(methylcarbamoyl)phenyl)-N-((5-oxotetrahydrofuran-2-yl)methyl)-N-(4-(trifluoromethoxy)phenyl)pyrazolo[1,5-a]pyridine-5-carboxamide] | – | 0.018 ± 0.011 | 1.38 ± 0.13 | 32.2 | poor in vivo efficacy | – | – |
| – | – | – | – | – | – | – | – | CC(=O)Oc1ccccc1C(=O)Nc1ncc([N+](=O)[O-])s1 [NTZ, Nitazoxanide, reference compound] | – | > 10 | > 30 | 34.9 | not efficacious | not cidal | static |
